Consider 14 compounds from paper PMC7954469 (European journal of medicinal chemistry, 2021).

By IC50 is commonly meant the concentration that inhibits the measured activity by half.

Read-outs that look alike come from different tables or passages of the source. Where a SMILES comes first, the peptide text is derived from it. [ ]: non-standard residue; d: D form. The star is where a group is joined. Cbz = O=C(OCc1ccccc1)* Some results are limits rather than exact numbers.

In assay [1] the test system is p97. The following applies: cited from earlier work.
The subject of assay [2] is Ub^G76V-GFP. Nature of the assay: Washout. The following applies: cycloheximide, additional 17 h. Type of assay: cell-based, human.
Assay [3] deals with T1, p97 (Homo sapiens, UniProt P55072). Briefly: p97 ATPase activity assay. The format is biochemical.
In another assay the target is T532C-yeast Cdc48 (Saccharomyces cerevisiae, UniProt P25694, T532C). Nature of the assay: ATPase activity assay, T532C-yeast Cdc48. Type of assay: biochemical.
Assay [4] concerns the target T1, p97. The following applies: read-out: Apparent IC50 p97; ATPase activity; adapted from reference; cited from earlier work.
For assay [5], the system named is Ub^G76V-GFP. The following applies: read-out: Apparent IC50 Ub^G76V-GFP; adapted from reference; cited from earlier work.
In another assay the test system is ODD-Luc. The following applies: read-out: Apparent IC50 ODD-Luc; adapted from reference; cited from earlier work.
The target in the next assay is C522A-p97 (Homo sapiens, UniProt P55072, C522A). The note with it: cited from earlier work.
The next assay deals with Syk. The note with it: cited from earlier work.
A further assay deals with C522A mutant. The following applies: cited from earlier work.
Another assay relates to cancer cell lines. The following applies: cited from earlier work.
Another assay addresses Yeast Cdc48 (Saccharomyces cerevisiae, UniProt P25694). Briefly: ATPase activity assay, yeast Cdc48. Type of assay: biochemical.
The target of the next assay is Hamster NSF (Cricetulus griseus, UniProt P18708). Briefly: ATPase activity assay, NSF. Type of assay: biochemical.
A further assay has as its target Human 26S proteasome (Homo sapiens, UniProt P28074). Briefly: Human 26S proteasome activity assay. Type of assay: biochemical. The note with it: 5, 25, or 50 μM; affinity-purified 26S proteasome from Hek293 cells; listed as PPA. In outline:
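26S proteasome was affinity-purified from HEK293 cells stably expressing tagged Rpn11. Suc-LLVY-AMC (60 μM) then started the reaction. Fluorescence was read every 3 min for 30 min, in sextuplicate.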

In assay [6] the test system is CB-5083 resistant HCT116 cell line harboring D649A, T688A p97 mutant (CB-R). Briefly: Anti-proliferative assay, CB-5083 resistant HCT116. Type of assay: cell-based, human. The following applies: compared with parental HCT116; listed as PPA.
The subject of assay [7] is NMS-873 resistant HCT116 cell line harboring A530T p97 mutant (NMS-R). Nature of the assay: Anti-proliferative assay, NMS-873 resistant HCT116. The format is cell-based, human. The following applies: compared with parental HCT116; listed as PPA. In outline:
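Cells were grown in RPMI1640 or DMEM with 5% FBS and 1% penicillin-streptomycin. Seeding was 750 or 3000 cells/well, set from each line's luminescence–cell-number standard curve. After 24 h, cells got test compound (eight three-fold dilutions) for 48 h at 37 °C, 5% CO2. Viability was read by CellTiter-Glo luminescence. IC50 came from % growth versus DMSO control. Data are mean ± SEM of four replicate experiments.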

The next assay concerns TCRα-GFP. Briefly: TCRα-GFP. The note with it: 10 μM, 60 min or 120 min, cycloheximide, HEK293 cells. The format is cell-based, human. In outline:
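HEK293 cells stably expressing TCRα-GFP were pretreated 1 h with 4 μM MG132, then washed. They were then incubated with 50 μM cycloheximide plus 10 μM test compound, or MG132 as control, for 60 or 120 min before harvest. Lysates were immunoblotted with anti-GFP, with anti-p97 as loading control, and detected by ECL.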

T1 sequence (P55072 whole entry): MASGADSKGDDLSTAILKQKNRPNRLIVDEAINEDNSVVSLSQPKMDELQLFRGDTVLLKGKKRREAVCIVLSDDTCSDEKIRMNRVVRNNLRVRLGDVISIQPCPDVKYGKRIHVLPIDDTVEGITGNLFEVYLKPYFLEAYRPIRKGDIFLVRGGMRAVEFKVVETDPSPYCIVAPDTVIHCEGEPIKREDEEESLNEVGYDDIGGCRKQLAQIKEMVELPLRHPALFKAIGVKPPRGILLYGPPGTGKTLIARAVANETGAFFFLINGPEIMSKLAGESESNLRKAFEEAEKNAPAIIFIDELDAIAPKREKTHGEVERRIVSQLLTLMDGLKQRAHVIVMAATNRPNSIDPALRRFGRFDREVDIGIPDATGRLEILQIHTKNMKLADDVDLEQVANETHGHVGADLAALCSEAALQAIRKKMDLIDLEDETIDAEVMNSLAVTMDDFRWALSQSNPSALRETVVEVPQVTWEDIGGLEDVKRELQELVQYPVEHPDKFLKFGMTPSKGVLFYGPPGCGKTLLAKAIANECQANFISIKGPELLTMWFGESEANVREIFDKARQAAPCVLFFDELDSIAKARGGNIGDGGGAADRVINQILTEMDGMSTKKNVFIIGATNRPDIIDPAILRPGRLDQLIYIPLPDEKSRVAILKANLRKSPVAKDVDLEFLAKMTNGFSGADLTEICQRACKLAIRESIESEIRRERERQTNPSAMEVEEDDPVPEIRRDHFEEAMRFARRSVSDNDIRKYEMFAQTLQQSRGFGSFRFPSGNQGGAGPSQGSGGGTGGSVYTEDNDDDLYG
T532C-yeast Cdc48, sequence (P25694 whole entry T532C): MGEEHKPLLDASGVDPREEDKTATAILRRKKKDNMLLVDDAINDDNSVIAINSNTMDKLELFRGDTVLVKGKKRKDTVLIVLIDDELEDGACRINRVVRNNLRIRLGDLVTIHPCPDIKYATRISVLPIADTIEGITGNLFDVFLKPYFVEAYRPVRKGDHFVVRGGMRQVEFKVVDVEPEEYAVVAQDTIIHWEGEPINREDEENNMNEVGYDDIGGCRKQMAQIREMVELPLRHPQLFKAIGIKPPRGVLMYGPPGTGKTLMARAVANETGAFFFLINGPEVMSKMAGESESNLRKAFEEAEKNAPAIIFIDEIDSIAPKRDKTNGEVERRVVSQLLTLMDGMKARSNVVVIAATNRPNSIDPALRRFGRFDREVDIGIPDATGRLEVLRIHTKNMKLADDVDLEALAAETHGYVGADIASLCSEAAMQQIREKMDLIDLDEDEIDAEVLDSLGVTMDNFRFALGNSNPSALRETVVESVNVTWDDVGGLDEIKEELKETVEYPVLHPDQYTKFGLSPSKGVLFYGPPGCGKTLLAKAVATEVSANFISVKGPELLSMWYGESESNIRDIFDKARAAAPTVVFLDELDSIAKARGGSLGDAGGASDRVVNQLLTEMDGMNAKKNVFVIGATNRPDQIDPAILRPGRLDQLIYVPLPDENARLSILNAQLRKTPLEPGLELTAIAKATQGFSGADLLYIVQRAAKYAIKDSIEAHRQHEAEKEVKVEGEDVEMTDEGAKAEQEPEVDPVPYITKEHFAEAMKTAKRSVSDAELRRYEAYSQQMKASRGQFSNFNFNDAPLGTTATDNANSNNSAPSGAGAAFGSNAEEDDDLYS
Hamster NSF, sequence (P18708 whole entry): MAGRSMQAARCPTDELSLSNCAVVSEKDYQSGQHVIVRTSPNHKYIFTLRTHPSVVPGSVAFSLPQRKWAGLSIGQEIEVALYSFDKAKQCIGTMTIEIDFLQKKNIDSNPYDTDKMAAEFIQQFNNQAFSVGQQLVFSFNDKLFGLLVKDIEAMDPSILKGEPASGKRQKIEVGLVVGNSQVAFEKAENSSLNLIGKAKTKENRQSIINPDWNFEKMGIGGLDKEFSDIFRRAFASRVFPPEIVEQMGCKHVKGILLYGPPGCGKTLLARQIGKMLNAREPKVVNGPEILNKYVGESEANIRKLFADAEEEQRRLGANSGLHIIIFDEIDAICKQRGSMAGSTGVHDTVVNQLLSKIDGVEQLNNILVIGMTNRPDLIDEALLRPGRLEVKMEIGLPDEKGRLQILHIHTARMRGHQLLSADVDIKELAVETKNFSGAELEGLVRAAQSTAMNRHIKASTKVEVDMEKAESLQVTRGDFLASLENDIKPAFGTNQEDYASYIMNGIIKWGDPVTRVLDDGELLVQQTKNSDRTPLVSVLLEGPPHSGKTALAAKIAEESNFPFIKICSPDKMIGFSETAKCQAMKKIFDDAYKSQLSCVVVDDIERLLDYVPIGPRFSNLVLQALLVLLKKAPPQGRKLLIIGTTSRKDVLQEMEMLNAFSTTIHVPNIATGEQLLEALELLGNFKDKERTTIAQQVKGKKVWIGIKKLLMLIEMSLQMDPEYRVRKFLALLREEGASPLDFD
C522A-p97, sequence (P55072 whole entry C522A): as the sequence (P55072 whole entry) above, with C522A counted along it
Yeast Cdc48, sequence (P25694 whole entry): as the sequence (P25694 whole entry T532C) above, with C532T counted along it

For `O=C(/C=C1\Nc2ccccc2C(=O)N2CCC[C@@H]12)/C=C/c1c[nH]c2ccc(I)cc12` [5’-I-Fuligocandin B], the IC50 in the assay on p97 [1] is 7 µM.

Turning to `CC(C)C[C@@H](C=O)NC(=O)[C@@H](CC(C)C)NC(=O)[C@H](CC(C)C)NC(=O)OCc1ccccc1` [MG132] (Cbz-Leu-[dL]-Leu-aldehyde), in the assay on Ub^G76V-GFP [2], the “Reversibility: Ub^G76V-GFP degradation after washout (in words)” value is recorded as “degraded after washing out”.

As for `Cc1ccc(-c2c(C(=O)CF)n(CCCO)c3ncnc(N)c23)cc1` [Compound 5], the “Less active than compound 4” value on p97 [3] (in vitro and cell-based p97 assays, summary of Table 1) is 10 fold.

`CC1CCCC=CC(=O)c2c(O)cc(O)cc2CC(=O)O1` (stereo not shown) [Δ(10,11)-Dehydrocurvularin]: the IC50 with p97 [1] (covalent bond with Cys522) was 15.3 ± 9.9 µM.

For the compound `COc1cccc2c(NCc3ccccc3)nc(-n3c(N)nc4ccccc43)nc12` [ML240], the IC50 in the assay with p97 [1] was about 0.1 µM.

At T532C-yeast Cdc48, `CC(C)(C)n1nc(-c2ccc3ccccc3c2)c2c(N)ncnc21` [Compound 21, 2-Naphthyl pyrazolopyrimidine] came in with a half-maximal inhibitory concentration (IC50) of over 100 µM.

Consider Oxaspirol B, for which the 50% inhibitory concentration (IC50) in the assay with p97 [1] is 31.2 ± 3 µM.

As for `CC(C)N1CCN(CCNC2CCN(c3cccc(-c4cc5cc(F)ccc5[nH]4)c3)CC2)CC1` [UPCDC30245], the IC50 in the assay with p97 [1] (allosteric p97 inhibitor) was 0.027 µM.

In the case of `c1ccc(CNc2nc(N3CCOc4ccccc43)nc3c2CCCC3)cc1` [ML241], the IC50 in the assay with p97 [1] is about 0.1 µM.

As to `O=C(O)/C=C/c1ccc2c(c1)OCO2` [Compound 7], on p97 [3] (summary of Tables 2 and 3), the “Activity in ATPase and Ub^G76V-GFP turnover assays (in words)” value was “complete loss of activity”.

Turning to “3,4-methylenedioxy-β-nitrostyrene [Compound 2]”, the half-maximal inhibitory concentration (IC50) at p97 [4] was 1.7 ± 0.5 µM; with Ub^G76V-GFP [5], 1.6 ± 0.4 µM; in the assay on ODD-Luc, 3.9 ± 1 µM. Further, the “Activity towards the C522A mutant (in words)” value on C522A-p97 is “poor activity”. For the same compound, the “IC50 Syk (in words)” value in the assay on Syk was “submicromolar”.

`CC(=O)OCC1=C(C)C[C@H]([C@@H](C)[C@H]2CC[C@H]3[C@@H]4C[C@H]5O[C@]56[C@@H](O)C=CC(=O)[C@]6(C)[C@H]4CC[C@]23C)OC1=O` [Withaferin A 27-Acetate]: the half-inhibitory concentration (IC50) in the assay on p97 [1] (wild-type p97) was 21 µM. In the assay on C522A mutant, the “Inhibition against the C522A mutant (in words)” value was “didn’t show inhibition”. The “Anti-proliferative effects at lower concentration than p97 IC50” value with cancer cell lines is listed as 10 fold.

With `C=CC(=O)Nc1ncnc2c1c(-c1ccccc1)nn2C(C)(C)C` [Compound 18, N-(1-(tert-butyl)-3-phenyl-1H-pyrazolo[3,4-d]pyrimidin-4-yl)acrylamide], the “Selectivity on wild-type vs. Cys522-mutated p97” value at p97 [3] is given as “up to 100 fold”. The concentration for half-maximal inhibition (IC50) on Yeast Cdc48 came to 300 µM; on Hamster NSF, 100 µM. Also, at Hamster NSF, the “NSF less sensitive than p97” value was “more than 100 fold”. Moreover, the “Inhibition of hydrolysis of LLVY-AMC by 26S proteasome (in words)” value on Human 26S proteasome is listed as “did not inhibit”. In addition, the “Anti-proliferative activity in CB-R HCT116 (in words)” value in assay [6] is recorded as “can inhibit growth”. In [7], the “Anti-proliferative activity in NMS-R HCT116 (in words)” value is recorded as “can inhibit growth”. Besides, the “Reversibility: Ub^G76V-GFP degradation after washout (in words)” value in the assay on Ub^G76V-GFP [2] was “irreversibly block degradation”. The “Degradation of ERAD substrate TCRα-GFP (in words)” value in the assay with TCRα-GFP is listed as “block degradation”.

Compound `CC(C)(C)n1nc(-c2ccccc2)c2c(N)ncnc21` [Compound 17, 4-amino-1-tert-butyl-3-phenyl pyrazolo[3,4-d]pyrimidine] yielded an IC50 on T532C-yeast Cdc48 of over 100 µM.
